Data set [1] addresses T1, Thromboxane-A synthase (Homo sapiens, UniProt P24557).
T1 sequence (P24557 whole entry): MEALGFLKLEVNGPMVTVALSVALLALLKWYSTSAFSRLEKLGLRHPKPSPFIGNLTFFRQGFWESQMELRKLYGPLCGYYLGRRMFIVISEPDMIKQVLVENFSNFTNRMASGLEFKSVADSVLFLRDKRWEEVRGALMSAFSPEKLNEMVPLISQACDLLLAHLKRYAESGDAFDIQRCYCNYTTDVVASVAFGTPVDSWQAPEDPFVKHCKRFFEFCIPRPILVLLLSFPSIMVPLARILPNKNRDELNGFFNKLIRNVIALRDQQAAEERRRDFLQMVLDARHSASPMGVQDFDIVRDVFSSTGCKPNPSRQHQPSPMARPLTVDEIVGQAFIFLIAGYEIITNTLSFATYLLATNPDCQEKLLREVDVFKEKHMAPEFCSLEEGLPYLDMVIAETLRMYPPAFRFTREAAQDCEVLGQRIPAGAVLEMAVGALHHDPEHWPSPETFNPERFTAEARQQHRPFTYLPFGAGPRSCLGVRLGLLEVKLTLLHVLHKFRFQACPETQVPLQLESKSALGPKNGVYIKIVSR
Briefly: In vitro inhibition of thromboxane A2 synthetase from human platelets. The gist of the method: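 Human platelet microsomal Tx synthetase, mixed with solubilized partially purified sheep seminal vesicle PGH2 synthetase to make endoperoxide in situ from [1-14C]arachidonic acid (2 nmol). Buffer 0.1 M Tris-HCl pH 7.5 with tryptophan 5 mM and hemoglobin 0.2 μM; 30 min, 37 °C. PGE2 reduced; TLC, scintillation counting. IC50 read graphically as 50% fall in TxB2/PGF2(α+β) count ratio; mean of ≥2 experiments.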

A short description of data set [2]: Partition coefficient (logP). In kind it is physicochemical. The note with it: octanol/water.
The target in data set [3] is T1, Thromboxane-A synthase. Briefly: In vitro inhibitory activity against thromboxane A2 synthetase with lysed human platelets as the enzyme source. The gist of the method: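 Crude microsomal Tx synthetase from human platelets plus partially purified sheep seminal vesicle PGH2 synthetase forming endoperoxide in situ from [1-14C]arachidonic acid (4 μM); 0.1 M Tris-HCl pH 7.5, 5 mM tryptophan, 0.2 μM hemoglobin; 30 min, 37 °C. PGE2 reduced to PGF2(α+β); products separated by TLC and counted by scintillation. IC50 read graphically at 50% of control TxB2/PGF2(α+β) count ratio; mean of ≥2 experiments.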

Data set [4] deals with Prostacyclin synthase (Bos taurus). Briefly: In vitro inhibitory activity against prostacyclin synthetase.
In data set [5] the target is Cyclooxygenase (Ovis aries). Briefly: In vitro inhibitory activity against Prostaglandin G/H synthase.

Broadly, the IC50 is the concentration that inhibits the measured activity by half. The low end stands for greater potency in that assay, the high end for weaker potency in that assay. On to `O=C(O)/C=C/CCCc1cccc2cncn12`, for which the concentration for half-maximal inhibition (IC50) against Thromboxane-A synthase [1] turned out to be 4.8 nM.

On Thromboxane-A synthase [1], `O=C(O)/C=C/CCCCCc1cccc2cncn12` came in with an IC50 of 40 nM.

On Thromboxane-A synthase [1], `O=C(O)CCCCc1ccc2cncn2c1` returned a half-inhibitory concentration (IC50) of 3300 nM.

The compound `Cc1ncc2cccc(CCCCCC(=O)O)n12` displayed an IC50 on Thromboxane-A synthase [1] of 25000 nM.

With `NC(=O)CCCCCc1cccc2cncn12`, on Thromboxane-A synthase [1], the IC50 is 77 nM.

The compound `C/C(=C\CCCCCc1cccc2cncn12)C(=O)O` gave a half-inhibitory concentration (IC50) against Thromboxane-A synthase [1] of 19 nM.

Take `CNC(=O)CCCCCc1cccc2cncn12`: half-maximal inhibition at Thromboxane-A synthase [1] (IC50) required 270 nM.

A word on the logP: it is the decadic logarithm of the partition coefficient of the neutral form, usually between octanol and water. Read a low logP as lower lipophilicity. For the compound `O=C(O)CCCCc1cccc2cncn12`, the 50% inhibitory concentration (IC50) on Thromboxane-A synthase [1] was 41 nM. Moreover, in data set [2], the logP stood at 0.7.

On Thromboxane-A synthase [1], `CCCCCCCc1cccc2cncn12` had a concentration for half-maximal inhibition (IC50) of 3300 nM.

Turning to `O=C(O)CCCCc1ccn2cncc2c1`, the midpoint of inhibition against Thromboxane-A synthase [1], the IC50, lay at 4700 nM.

As for `O=C(CCCCCc1cccc2cncn12)NO`, the midpoint of inhibition on Thromboxane-A synthase [1], the IC50, lay at 20 nM.

For `O=C(O)CCCCCCc1cccc2cncn12`, the 50% inhibitory concentration (IC50) on Thromboxane-A synthase [1] amounted to 5.2 nM. This compound also returned a logP in data set [2] of 1.54.

At Thromboxane-A synthase [1], `CCOC(=O)CCCCCc1cccc2cncn12` showed an IC50 of 330 nM.

Take `O=C(O)/C=C/C=C/c1cccc2cncn12`: the 50% inhibitory concentration (IC50) against Thromboxane-A synthase [1] was found to be 28 nM.

As for `O=C(O)CCCCc1cccn2cncc12`, the 50% inhibitory concentration (IC50) against Thromboxane-A synthase [1] is 390 nM.

On Thromboxane-A synthase [1], `O=C(O)CCCCCCCc1cccc2cncn12` showed a concentration for half-maximal inhibition (IC50) of 21 nM. Besides, the logP in data set [2] is 2.01.

Consider `OCCCCCCc1cccc2cncn12`, for which, at Thromboxane-A synthase [1], the IC50 was determined as 280 nM.

With `CN(C)C(=O)CCCCCc1cccc2cncn12`, 550 nM corresponded to half-maximal inhibition at Thromboxane-A synthase [1] (IC50).

The compound `c1cc(CCCCc2nnn[nH]2)n2cncc2c1` showed a half-maximal inhibitory concentration (IC50) at Thromboxane-A synthase [1] of 11 nM.

As to `c1cc(CCCCCc2nnn[nH]2)n2cncc2c1`, the 50% inhibitory concentration (IC50) against Thromboxane-A synthase [1] was found to be 19 nM.

Consider `N#CCCCCCc1cccc2cncn12`, for which, at Thromboxane-A synthase [1], 630 nM corresponded to half-maximal inhibition (IC50).

Turning to `O=C(O)CCCCCc1cccc2cncn12` [PIRMAGREL], the concentration for half-maximal inhibition (IC50) was 3.2 nM on Thromboxane-A synthase [3], 100000 nM in data set [4] and 10000 nM in data set [5]. In data set [2], this compound returned a logP of 1.1.
